Bioassay records as filed in PubChem.
Hits are enriched below; roughly 3% of the tested compounds scored in any of these assays.
rRNA inh HTS: inhibitors of bacterial rRNA selective over humanized ribosomes. E. coli WT GFP vs humanized-ribosome RFP mutants, fluorescence, 24 h; stronger effect = lower value; DMSO median 0, no signal -100. GFP signal change (wild-type ribosome), % (test concentration not listed). 350,000 compounds, 1.6% hits;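 active means significant combined selectivity score with lowered wild-type GFP, culture density cut under 30%, mutant RFP and density less affected; inactive means any of these conditions unmet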
Statin myotox sup: protects C2C12 myotubes from simvastatin toxicity | AID 602340 | rescue of ATP level, % at 7.49 µM | 330,000 compounds, 0.78% hits | ATP luminescence, 48 h; scaled: DMSO 0, geranylgeraniol control 100;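 active means mean ATP rescue above about 67%, or every replicate alone reaching that limit, limit read from the data, passing the limit was not always enough; inconclusive means no clear call, values can overlap the other calls; inactive means mean under the limit and some replicate under it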;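 further: myotubes were challenged with 10 µM simvastatin during compound exposure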
SIRT5 block: blocks human SIRT5 desuccinylation of peptide; AID 652115; inhibition, % at 15 µM; Purified SirT5, succinyl-peptide AMC, trypsin-coupled fluorescence; Q9NXA8; 330,000 compounds, 1.1% hits; in the data active means inhibition above about 15%; inconclusive means no clear call, values can overlap the other calls
Target sequence (Q9NXA8 whole entry, looked up): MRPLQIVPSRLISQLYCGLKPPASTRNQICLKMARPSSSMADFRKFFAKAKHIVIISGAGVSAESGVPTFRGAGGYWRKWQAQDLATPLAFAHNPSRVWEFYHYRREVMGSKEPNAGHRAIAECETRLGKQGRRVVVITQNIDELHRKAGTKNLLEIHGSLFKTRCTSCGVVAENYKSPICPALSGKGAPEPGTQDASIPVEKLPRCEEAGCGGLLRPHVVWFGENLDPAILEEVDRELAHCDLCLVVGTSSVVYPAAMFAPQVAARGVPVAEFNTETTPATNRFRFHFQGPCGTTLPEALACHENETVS
PGC1a acetyl inh: lowers PGC1a acetylation signal in U2OS cells. AlphaScreen anti-acetyl-lysine; with virally co-expressed GCN5 acetyltransferase. inhibition, % at 15.6 µM. 350,000 compounds, 0.17% hits. AID 651687;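 active means every replicate shows inhibition of at least 40%; inconclusive means mean inhibition at least 40% but some replicate below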;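 further: 0% = neutral control wells and 100% = positive control wells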
S100A4 MyoIIA: inhibitors of human S100A4 binding to myosin IIA peptide; P26447; S100A4/TAMRA-MyoIIA peptide fluorescence polarization; inhibition, % at 10.7 µM; 360,000 compounds, 0.14% hits;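 active means mean inhibition of at least 70% across replicates, with every replicate also reaching that level; inconclusive means mean inhibition reaches 70% but some replicates fall short; inactive means mean inhibition below 70%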
Target sequence (P26447 whole entry, looked up): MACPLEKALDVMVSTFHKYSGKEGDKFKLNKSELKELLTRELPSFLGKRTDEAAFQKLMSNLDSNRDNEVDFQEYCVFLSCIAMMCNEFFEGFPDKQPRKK
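incubation = readout 5 min after mixing, signal stable up to 60 min | system = S100A4 monomer protein | buffer or medium = HEPES pH 7.2 with CaCl2, KCl, NaCl, DTT, Triton | benchmarks = neutral control DMSO, positive control TFP | also added = fluorescent myosin IIA peptide, 5 nM | compound dosing = one concentration per compound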
Cneo AK release: Cryptococcus neoformans lysis via adenylate kinase release; C. neoformans lysis, adenylate kinase release luminescence, 4 h; normalised: neutral wells 0, clomiphene wells 100; lysis activity, % at 15 µM; AID 651654; 360,000 compounds, 0.2% hits;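 active means mean lysis activity across replicates of at least 80%, whatever share of replicates individually reach that level; inactive means mean lysis activity below 80%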
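Material: C. neoformans cells; Schedule: 4 h static compound exposure, 37 °C, read 1 h post-reagent; Measured by: adenylate kinase release luminescence; Read-out: signal increase indicating cell lysis; Controls: Clomiphene as positive lysis control.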
AID977621: wild-type E. coli growth inhibition versus H69 humanized strain – H69 mutant RFP, wild-type GFP, cherry-pick, dose response; fluorescence, 24 h; 1,900 tested, under 10 active; AID 977621; activity change, negative = inhibition at 50 µM; shares compounds with rRNA inh HTS;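 active means Wild-type ribosome reporter drop at least double the humanized mutant ribosome reporter drop, growth loss under a set limit; inconclusive means no clear call, values can overlap the other calls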;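 further: wild-type GFP and H69 mutant RFP strains grown together 50/50 in each well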
AID977628: growth of wild-type and h24-humanized E. coli strains – h24 mutant RFP vs wild-type GFP, cherry-pick, dose response | E. coli WT GFP strain growth, fluorescence, 24 h | 1,900 tested, under 10 active | shares compounds with rRNA inh HTS | activity change, negative = inhibition at 50 µM;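 active means compound lowering the normal-ribosome reporter at least twice as much as the humanized-ribosome reporter, growth loss under a set limit; inconclusive means no clear call, values can overlap the other calls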;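 further: wild-type GFP and h24 humanized RFP strains co-cultured 1 to 1 per well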
An asterisk follows results filed as active.

Results for CN(C)C(=O)[C@H]1[C@H](CO)[C@H]2Cn3c(ccc(-c4ccccc4F)c3=O)[C@@H]1N2C ?
rRNA inh HTS: -0.2; Statin myotox sup: 0.7; SIRT5 block: -1.7; PGC1a acetyl inh: -2.1; S100A4 MyoIIA: -0.8; Cneo AK release: -1.5

How did CS(=O)(=O)Nc1ccc2c(c1)[C@H]1C[C@H](CC(=O)NCc3ccc(Cl)cc3)O[C@H](CO)[C@H]1O2 do in these assays?
rRNA inh HTS: -5.2; Statin myotox sup: 3.0; SIRT5 block: 0.3; PGC1a acetyl inh: -5.3; S100A4 MyoIIA: 2.1; Cneo AK release: 59.8

Results for Cc1ccsc1C(=O)N1CCCC(C(=O)c2cc(F)ccc2F)C1 (stereo not drawn) ?
rRNA inh HTS: -16.4*; Statin myotox sup: -8.1; SIRT5 block: 1.6; PGC1a acetyl inh: -8.8; S100A4 MyoIIA: -0.1; Cneo AK release: -0.6; AID977628: inconclusive

Results for CCCCC1CCC(C(=O)Nc2ccccc2N2CCOCC2)CC1 (stereo not drawn) ?
rRNA inh HTS: -0.2; Statin myotox sup: -9.8; SIRT5 block: -6.8; PGC1a acetyl inh: 1.3; S100A4 MyoIIA: -3.8; Cneo AK release: 1.8

Results for O=C(N[C@@H]1CC[C@@H](CCNS(=O)(=O)Cc2ccccc2)O[C@H]1CO)c1cnccn1 ?
rRNA inh HTS: 1.1; Statin myotox sup: 3.4; SIRT5 block: -2.1; PGC1a acetyl inh: 7.3; S100A4 MyoIIA: -9.7; Cneo AK release: 11.2

Results for Cc1occc1C(=O)Nc1ccc2c(c1)CCC2 ?
rRNA inh HTS: -12.9*; SIRT5 block: -2.8; PGC1a acetyl inh: 6.7; S100A4 MyoIIA: 1.1; AID977621: inconclusive; AID977628: inconclusive

What do the screens show for `COc1cc2c(c(OC)c1OC)C(c1ccc3c(c1)OCO3)CC(=O)O2` (stereo not drawn)?
rRNA inh HTS: -19.9*; Statin myotox sup: 7.4; SIRT5 block: -4.8; PGC1a acetyl inh: 10.9; S100A4 MyoIIA: 4.7; Cneo AK release: 4.0; AID977621: -20.1; AID977628: -8.53

Results for CS(=O)(=O)N1CCc2cc(-c3csc(NC(=O)C(c4ccccc4)c4ccccc4)n3)ccc21 ?
Statin myotox sup: 22.1; PGC1a acetyl inh: -14.6; Cneo AK release: 0.4

Results for CC(C)(C)S(=O)(=O)Cc1nc(-c2ccc(Cl)c(Cl)c2)cs1 ?
rRNA inh HTS: -15.2*; SIRT5 block: -2.2; S100A4 MyoIIA: -4.3; AID977621: -1.04; AID977628: -2.62

What do the screens show for `C[C@@H]1CN([C@@H](C)CO)C(=O)c2cc(NC(=O)c3ccncc3)ccc2O[C@@H](C)CCCCO[C@H]1CN(C)C(=O)Nc1ccc(F)cc1`?
rRNA inh HTS: -1.9; SIRT5 block: 0.2; PGC1a acetyl inh: 24.9; S100A4 MyoIIA: -9.7; Cneo AK release: -4.2

Results for O=C1Cc2ccccc2Sc2ccccc21 ?
Statin myotox sup: -0.7; PGC1a acetyl inh: 0.9; Cneo AK release: 4.0

What do the screens show for `Cn1cc([N+](=O)[O-])c(C(=O)Nc2ccc(-c3nc4ccccc4[nH]3)cc2)n1`?
rRNA inh HTS: -25.9*; SIRT5 block: -8.5; S100A4 MyoIIA: -1.4; AID977621: -28.9; AID977628: inconclusive

What do the screens show for `COc1cccc(CNC(=S)Nc2cccc(Cl)c2C)c1`?
rRNA inh HTS: -16.6; Statin myotox sup: 31.1; SIRT5 block: -2.4; S100A4 MyoIIA: -1.8; Cneo AK release: 7.8

What do the screens show for `CN(c1ccccc1)S(=O)(=O)c1cccc(NC(=O)CCNC(=O)c2ccc([N+](=O)[O-])cc2)c1`?
rRNA inh HTS: -16.7*; Statin myotox sup: -16.2; SIRT5 block: -1.1; PGC1a acetyl inh: -10.5; S100A4 MyoIIA: -2.8; Cneo AK release: 1.7; AID977621: -4.66; AID977628: inconclusive
